Data: ChEMBL document CHEMBL4433215, “SAR Studies and Biological Characterization of a Chromen-4-one Derivative as an Anti-Trypanosoma brucei Agent” (ACS Med Chem Lett, 2019)

Columns and labels:
Trypanosoma brucei [1] = assay: Antitrypanosomal activity against Trypanosoma brucei bloodstream form assessed as parasite growth inhibition at 10 uM after 72 hrs by resazurin dye-based assay relative to control; type: functional; conditions: read-out: GI
Procedure, shortened: (§1)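 T. brucei bloodstream forms were screened first. Compounds giving over 70% parasite growth inhibition then went to a full dose–response curve to derive EC50. Pentamidine was the reference.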

Trypanosoma brucei [2] = assay: Antitrypanosomal activity against Trypanosoma brucei bloodstream form after 72 hrs by resazurin dye-based assay relative to control; type: functional, organism-based; procedure, shortened: as §1
[3] = Cytotoxicity against human THP1 cells by MTT assay; type: cell-based, THP-1
[4] = Selectivity index, ratio of CC50 for cytotoxicity against human THP1 cells to EC50 for antitrypanosomal activity against Trypanosoma brucei bloodstream form; type: toxicity, cell-based; conditions: read-out: Ratio CC50/EC50
[5] = target: Voltage-gated inwardly rectifying potassium channel KCNH2 (Homo sapiens, UniProt Q12809); assay: Inhibition of human ERG at 10 uM after 2 hrs by fluorescence polarization assay
Voltage-gated inwardly rectifying potassium channel KCNH2, sequence (Q12809 whole entry): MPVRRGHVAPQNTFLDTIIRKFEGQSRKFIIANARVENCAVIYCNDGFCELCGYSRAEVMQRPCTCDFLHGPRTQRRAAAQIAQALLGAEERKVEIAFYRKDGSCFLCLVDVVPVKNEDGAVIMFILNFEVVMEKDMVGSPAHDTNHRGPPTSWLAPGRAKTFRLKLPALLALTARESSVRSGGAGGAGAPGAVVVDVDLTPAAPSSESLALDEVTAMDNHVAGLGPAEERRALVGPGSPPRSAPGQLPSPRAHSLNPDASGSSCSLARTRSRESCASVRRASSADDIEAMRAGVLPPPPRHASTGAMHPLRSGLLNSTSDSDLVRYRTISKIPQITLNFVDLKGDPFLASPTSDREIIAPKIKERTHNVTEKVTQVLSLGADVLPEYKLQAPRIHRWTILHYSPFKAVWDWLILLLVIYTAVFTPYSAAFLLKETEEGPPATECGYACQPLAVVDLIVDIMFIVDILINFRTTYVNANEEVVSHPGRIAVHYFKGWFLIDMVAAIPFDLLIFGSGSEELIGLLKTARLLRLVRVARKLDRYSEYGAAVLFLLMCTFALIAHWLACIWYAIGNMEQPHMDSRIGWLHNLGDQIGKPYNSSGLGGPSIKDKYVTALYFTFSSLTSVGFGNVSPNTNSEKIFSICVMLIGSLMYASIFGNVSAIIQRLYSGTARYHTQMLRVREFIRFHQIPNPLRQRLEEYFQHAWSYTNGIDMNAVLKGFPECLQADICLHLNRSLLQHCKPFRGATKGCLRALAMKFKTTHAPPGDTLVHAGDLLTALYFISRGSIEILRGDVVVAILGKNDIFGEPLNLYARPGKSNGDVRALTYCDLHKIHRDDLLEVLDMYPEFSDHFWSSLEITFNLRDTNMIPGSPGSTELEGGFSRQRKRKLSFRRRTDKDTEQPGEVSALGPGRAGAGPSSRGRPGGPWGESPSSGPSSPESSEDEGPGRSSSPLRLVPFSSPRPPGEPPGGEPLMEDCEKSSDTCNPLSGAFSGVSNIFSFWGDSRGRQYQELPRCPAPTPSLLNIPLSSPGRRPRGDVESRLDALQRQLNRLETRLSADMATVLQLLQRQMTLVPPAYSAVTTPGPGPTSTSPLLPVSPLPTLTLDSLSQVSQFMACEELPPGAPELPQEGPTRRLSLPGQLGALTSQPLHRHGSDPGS
Procedure, shortened: (§2)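 Single-concentration screen at 10 μM within an early in vitro ADME-tox panel, covering cytotoxicity in A549 cells and hERG inhibition.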

786-0 = assay: Mitochondrial toxicity in human 786-O cells at 10 uM after 6 hrs by MitoTracker Red chloromethyl-X-rosamine based assay; type: cell-based; conditions: 786-0, 6 h
[6] = Cytotoxicity against human A549 cells assessed as cell growth at 10 uM after 48 hrs by cell-titer-Glo assay relative to control; type: cell-based; conditions: read-out: Activity; procedure, shortened: as §2

SMILES	inhibition of growth at 10 µM (Trypanosoma brucei [1])	EC50 (Trypanosoma brucei [2])	CC50 [3]	selectivity ratio [4]	inhibition (INH) [5]	Activity (786-0)	viability at 48 h, 10 µM [6]	IC50 (Trypanosoma brucei [2])
COc1ccc2c(=O)c(O)c(-c3ccc4c(c3)CCO4)oc2c1	100%	3.1 µM	25 to 50 µM	8	Not Active	Non-Toxic	–	–
COc1ccc2c(=O)c(OC(=O)C3CCCCC3)c(-c3ccc4c(c3)OCO4)oc2c1	98%	0.5 µM	12.5 to 25 µM	25	Not Active	Non-Toxic	–	–
Cc1ccc2c(=O)c(O)c(-c3ccc4c(c3)OCO4)oc2c1	99%	0.4 µM	12.5 to 25 µM	31	Not Active	Non-Toxic	–	–
COc1ccc2c(=O)c(OC(=O)N(C)C)c(-c3ccc4c(c3)OCO4)oc2c1	25%	> 10 µM	> 100 µM	–	Not Active	Non-Toxic	–	–
COc1ccc2c(=O)c(OC(=O)C(C)C)c(-c3ccc4c(c3)OCO4)oc2c1	98%	0.5 µM	< 12.5 µM	24	Not Active	Non-Toxic	< 0%	–
COc1ccc2c(=O)c(OC(=O)C(C)(C)C)c(-c3ccc4c(c3)OCO4)oc2c1	100%	1.1 µM	> 100 µM	> 92	Not Active	Non-Toxic	–	–
O=c1c(O)c(-c2ccc3c(c2)OCO3)oc2ccc(F)cc12	7%	–	12.5 to 25 µM	–	Not Active	Non-Toxic	–	–
O=c1c(O)c(-c2ccc3c(c2)OCO3)oc2ccc(Br)cc12	38%	–	12.5 to 25 µM	–	Not Active	Non-Toxic	–	–
COc1ccc2oc(-c3ccc4c(c3)OCO4)c(O)c(=O)c2c1	19%	–	< 12.5 µM	–	Not Active	Non-Toxic	–	–
N=C(N)c1ccc(OCCCCCOc2ccc(C(=N)N)cc2)cc1 [PENTAMIDINE]	–	–	–	–	–	–	–	0.00155 µM
COc1ccc2c(=O)c(OC(C)=O)c(-c3ccc4c(c3)OCO4)oc2c1	100%	0.3 µM	< 12.5 µM	46	Not Active	Non-Toxic	–	–
